Results from ChEMBL document CHEMBL3046867, “Bioactive ryanoids from nucleophilic additions to 4,12-seco-4,12-dioxoryanodine” (J Med Chem, 1993).

How the values were obtained:
[1] = target: Ryanodine receptor 1 (Oryctolagus cuniculus) (UniProt P11716); assay: Displacement of [3H]ryanodine from Ca2+-ryanodine receptor in Oryctolagus cuniculus (rabbit) skeletal muscle sarcoplasmic reticulum after 2 hr by competitive inhibition assay relative to ryanodine
Outline: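 No ATP. […] Ryanoid given in DMSO (1% final). Glass-fiber filtration; three washes with ice-cold buffer a using Tris HCl instead of Hepes. Nonspecific binding with 10 μM dehydroryanodine. IC50 calculated by LIGAND; duplicate experiments.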

[2] = target: Ryanodine receptor 3 (Mus musculus) (UniProt A2AGL3); assay: Binding affinity to ryanodine receptor in Mus musculus albino Swiss-Webster (mouse) brain relative to ryanodine
[3] = target: Ryanodine receptor 1 (Oryctolagus cuniculus) (UniProt P11716); assay: Displacement of [3H]ryanodine from Ca2+-ryanodine receptor in Oryctolagus cuniculus (rabbit) skeletal muscle sarcoplasmic reticulum after 1 hr by competitive inhibition assay in presence of ATP relative to ryanodine
Outline: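 Unlabeled ryanoid introduced in DMSO (1% final) before incubation. Filtration, washes in 150 mM KCl/10 mM Hepes pH 7.4. Nonspecific binding: 10 μM dehydroryanodine. IC50 from LIGAND; duplicate experiments.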

Ryanodine receptor 3 = Ryanodine receptor 3 (Mus musculus, UniProt A2AGL3); assay: Binding affinity to ryanodine receptor in Mus musculus albino Swiss-Webster (mouse) brain
[4] = Toxicity in ip dosed Mus musculus albino Swiss-Webster (mouse) […]; assay type: organism-based; details: in vivo
Outline: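 Male albino Swiss-Webster mice, 18–22 g; ryanoid given ip in methoxytriglycol (50 μL); mortality read at 24 h.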

Musca domestica [5] = assay: Toxicity against SCR-susceptible Musca domestica (house fly) assessed as immobility compound administered by intrathoracic injection 1 to 2 hr after piperonyl butoxide treatment measured 4 hr post compound treatment relative to ryanodine; assay type: functional
Outline: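 Adult female flies pretreated with piperonyl butoxide (5 μg in 0.5 μL acetone, ventral abdomen); 1-2 h later, 0.22 μL ryanoid in DMSO injected into the thorax. Knockdown scored at 4 h and KD50 derived. Ten flies per dose, 1.50-2-fold dose steps, two or more experiments (or single determinations where estimated).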

Musca domestica [6] = assay: Toxicity against SCR-susceptible Musca domestica (house fly) assessed as mortality compound administered by intrathoracic injection 1 to 2 hr after piperonyl butoxide treatment measured 24 hr post compound treatment relative to ryanodine; assay type: functional

Sequence of Ryanodine receptor 3 (Mus musculus) (A2AGL3 whole entry): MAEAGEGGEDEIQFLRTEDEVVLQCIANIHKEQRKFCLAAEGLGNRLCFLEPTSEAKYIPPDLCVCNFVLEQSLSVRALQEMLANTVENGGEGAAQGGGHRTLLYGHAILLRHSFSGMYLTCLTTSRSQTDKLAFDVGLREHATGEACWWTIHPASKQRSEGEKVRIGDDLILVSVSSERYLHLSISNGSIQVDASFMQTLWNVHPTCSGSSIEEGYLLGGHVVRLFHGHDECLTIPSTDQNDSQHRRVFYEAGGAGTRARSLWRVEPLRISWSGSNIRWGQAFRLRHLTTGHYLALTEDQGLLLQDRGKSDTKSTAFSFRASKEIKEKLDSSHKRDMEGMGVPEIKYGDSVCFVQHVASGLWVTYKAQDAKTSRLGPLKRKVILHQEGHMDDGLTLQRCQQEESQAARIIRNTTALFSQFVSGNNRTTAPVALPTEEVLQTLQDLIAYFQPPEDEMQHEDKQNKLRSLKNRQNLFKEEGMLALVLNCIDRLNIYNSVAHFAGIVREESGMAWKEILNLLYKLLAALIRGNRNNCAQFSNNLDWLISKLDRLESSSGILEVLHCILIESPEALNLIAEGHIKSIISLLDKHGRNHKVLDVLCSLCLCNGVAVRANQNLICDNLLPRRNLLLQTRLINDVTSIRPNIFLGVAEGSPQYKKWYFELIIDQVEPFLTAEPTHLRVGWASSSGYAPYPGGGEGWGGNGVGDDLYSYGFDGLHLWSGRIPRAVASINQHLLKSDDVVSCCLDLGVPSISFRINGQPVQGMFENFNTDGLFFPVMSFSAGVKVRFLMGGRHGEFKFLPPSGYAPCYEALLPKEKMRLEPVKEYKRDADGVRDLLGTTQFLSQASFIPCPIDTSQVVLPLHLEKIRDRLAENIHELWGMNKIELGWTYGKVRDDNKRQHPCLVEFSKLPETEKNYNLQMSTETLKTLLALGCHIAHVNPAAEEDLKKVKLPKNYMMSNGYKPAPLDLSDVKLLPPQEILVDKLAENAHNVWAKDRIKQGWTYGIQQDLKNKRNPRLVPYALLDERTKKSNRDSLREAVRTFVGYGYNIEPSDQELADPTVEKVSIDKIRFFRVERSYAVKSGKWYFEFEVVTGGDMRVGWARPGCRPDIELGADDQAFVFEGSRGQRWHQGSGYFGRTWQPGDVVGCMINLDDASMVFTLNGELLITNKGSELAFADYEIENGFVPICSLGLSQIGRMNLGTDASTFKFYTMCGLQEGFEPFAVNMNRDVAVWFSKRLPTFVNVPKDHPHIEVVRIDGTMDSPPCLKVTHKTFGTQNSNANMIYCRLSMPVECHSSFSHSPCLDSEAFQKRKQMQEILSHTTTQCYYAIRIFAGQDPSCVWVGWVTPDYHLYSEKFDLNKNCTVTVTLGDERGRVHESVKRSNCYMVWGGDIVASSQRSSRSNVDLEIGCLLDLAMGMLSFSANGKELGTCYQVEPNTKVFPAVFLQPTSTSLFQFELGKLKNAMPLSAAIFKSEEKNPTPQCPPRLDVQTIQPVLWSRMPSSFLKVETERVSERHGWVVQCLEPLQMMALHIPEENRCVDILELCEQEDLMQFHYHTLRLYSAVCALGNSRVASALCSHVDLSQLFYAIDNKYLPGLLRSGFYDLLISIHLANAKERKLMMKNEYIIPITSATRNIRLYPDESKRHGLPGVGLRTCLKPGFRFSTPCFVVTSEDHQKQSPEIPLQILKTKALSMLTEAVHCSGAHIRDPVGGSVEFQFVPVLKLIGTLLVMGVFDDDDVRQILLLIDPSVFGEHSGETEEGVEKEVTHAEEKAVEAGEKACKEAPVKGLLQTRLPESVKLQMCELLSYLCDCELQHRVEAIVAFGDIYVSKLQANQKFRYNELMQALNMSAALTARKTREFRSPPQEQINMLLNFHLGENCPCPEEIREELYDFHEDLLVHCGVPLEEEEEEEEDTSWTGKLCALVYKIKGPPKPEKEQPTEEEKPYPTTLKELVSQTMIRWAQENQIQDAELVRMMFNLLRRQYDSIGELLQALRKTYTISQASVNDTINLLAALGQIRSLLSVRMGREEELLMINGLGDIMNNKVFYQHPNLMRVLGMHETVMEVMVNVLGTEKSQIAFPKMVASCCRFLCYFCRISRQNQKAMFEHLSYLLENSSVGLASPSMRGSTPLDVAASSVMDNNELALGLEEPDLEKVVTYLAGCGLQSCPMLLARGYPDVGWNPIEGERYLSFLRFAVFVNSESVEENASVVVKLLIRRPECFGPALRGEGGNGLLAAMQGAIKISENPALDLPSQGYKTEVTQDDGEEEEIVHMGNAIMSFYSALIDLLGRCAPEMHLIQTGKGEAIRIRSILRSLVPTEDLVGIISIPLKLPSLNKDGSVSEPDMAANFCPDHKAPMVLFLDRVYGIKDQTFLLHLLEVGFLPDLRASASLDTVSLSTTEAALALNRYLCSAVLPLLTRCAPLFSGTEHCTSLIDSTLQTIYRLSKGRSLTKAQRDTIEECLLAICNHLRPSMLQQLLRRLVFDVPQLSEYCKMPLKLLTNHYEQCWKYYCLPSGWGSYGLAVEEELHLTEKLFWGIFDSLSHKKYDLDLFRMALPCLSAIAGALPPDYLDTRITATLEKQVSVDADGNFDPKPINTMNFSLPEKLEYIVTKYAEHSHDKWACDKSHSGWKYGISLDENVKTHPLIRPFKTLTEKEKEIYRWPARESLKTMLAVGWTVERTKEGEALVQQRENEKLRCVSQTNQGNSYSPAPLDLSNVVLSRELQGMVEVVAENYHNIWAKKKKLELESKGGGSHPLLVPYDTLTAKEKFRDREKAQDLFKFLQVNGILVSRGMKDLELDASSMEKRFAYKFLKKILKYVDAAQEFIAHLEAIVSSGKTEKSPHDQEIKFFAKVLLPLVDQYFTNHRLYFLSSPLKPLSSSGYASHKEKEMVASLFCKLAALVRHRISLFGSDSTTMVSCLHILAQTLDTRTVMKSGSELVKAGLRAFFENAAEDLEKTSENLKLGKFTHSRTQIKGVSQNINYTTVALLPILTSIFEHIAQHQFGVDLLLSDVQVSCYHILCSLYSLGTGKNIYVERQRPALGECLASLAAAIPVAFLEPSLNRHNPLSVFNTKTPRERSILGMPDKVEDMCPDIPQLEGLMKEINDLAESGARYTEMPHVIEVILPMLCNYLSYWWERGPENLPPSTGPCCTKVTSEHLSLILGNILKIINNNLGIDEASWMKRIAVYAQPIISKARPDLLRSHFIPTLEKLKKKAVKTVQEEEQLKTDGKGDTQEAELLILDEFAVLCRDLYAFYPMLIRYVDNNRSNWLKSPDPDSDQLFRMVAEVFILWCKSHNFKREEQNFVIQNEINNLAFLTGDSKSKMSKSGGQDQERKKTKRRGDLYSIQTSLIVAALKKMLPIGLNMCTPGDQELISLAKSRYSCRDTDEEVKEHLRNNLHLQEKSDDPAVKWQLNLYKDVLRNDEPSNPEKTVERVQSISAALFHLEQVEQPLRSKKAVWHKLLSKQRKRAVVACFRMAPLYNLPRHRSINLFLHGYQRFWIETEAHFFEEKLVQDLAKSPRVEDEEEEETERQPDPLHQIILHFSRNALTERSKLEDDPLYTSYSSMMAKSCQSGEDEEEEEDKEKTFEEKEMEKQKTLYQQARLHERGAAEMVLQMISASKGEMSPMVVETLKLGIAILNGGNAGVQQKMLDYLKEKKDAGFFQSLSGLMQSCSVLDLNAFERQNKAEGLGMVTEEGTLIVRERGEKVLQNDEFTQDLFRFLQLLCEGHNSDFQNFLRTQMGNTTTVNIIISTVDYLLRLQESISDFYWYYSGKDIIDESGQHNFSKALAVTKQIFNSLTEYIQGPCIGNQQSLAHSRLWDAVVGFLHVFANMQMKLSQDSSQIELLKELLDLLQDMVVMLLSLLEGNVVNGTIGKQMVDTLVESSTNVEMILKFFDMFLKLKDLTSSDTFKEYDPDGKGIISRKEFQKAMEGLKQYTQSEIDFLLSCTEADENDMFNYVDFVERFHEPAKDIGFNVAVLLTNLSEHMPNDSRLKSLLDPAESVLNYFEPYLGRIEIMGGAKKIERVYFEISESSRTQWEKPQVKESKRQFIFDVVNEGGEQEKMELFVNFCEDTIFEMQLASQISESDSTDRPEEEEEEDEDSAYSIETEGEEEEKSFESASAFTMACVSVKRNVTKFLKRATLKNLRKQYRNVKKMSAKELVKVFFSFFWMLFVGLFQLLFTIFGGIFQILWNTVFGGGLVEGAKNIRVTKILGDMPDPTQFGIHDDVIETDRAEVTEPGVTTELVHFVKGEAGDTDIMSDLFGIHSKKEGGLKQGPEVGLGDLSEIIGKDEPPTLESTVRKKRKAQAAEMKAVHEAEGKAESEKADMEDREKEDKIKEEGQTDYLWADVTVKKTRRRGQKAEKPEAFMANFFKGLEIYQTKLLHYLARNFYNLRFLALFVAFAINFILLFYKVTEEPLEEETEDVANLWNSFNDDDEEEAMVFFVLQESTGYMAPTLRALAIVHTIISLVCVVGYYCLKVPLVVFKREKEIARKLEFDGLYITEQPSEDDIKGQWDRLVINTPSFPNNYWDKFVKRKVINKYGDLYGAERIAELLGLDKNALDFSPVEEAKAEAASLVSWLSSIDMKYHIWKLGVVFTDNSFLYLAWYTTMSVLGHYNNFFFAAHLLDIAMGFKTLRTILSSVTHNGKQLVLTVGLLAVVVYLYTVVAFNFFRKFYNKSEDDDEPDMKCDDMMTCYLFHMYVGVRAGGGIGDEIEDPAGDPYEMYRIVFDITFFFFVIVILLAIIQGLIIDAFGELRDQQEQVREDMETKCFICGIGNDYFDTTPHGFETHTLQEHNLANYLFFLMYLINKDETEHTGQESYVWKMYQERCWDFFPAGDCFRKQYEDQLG
Sequence of Ryanodine receptor 3 (A2AGL3 whole entry): as above

Structure (SMILES)	Ratio [1]	Ratio [2]	Ratio [3]	IC50 (Ryanodine receptor 3) [nM]	LD50 [4] [mg/kg]	Ratio (Musca domestica [5])	Ratio (Musca domestica [6])
CC(C)[C@@]1(O)[C@@H](OC(=O)c2ccc[nH]2)[C@@H](O)[C@@]2(C)C[C@]3(O)O[C@@]4([C@H](O)[C@@H](C)CC[C@@]42O)[C@@H](O)[C@]13C	4.7	5.4	5.3	–	–	–	–
CC(C)[C@@]1(O)[C@@H](OC(=O)c2ccc[nH]2)[C@@]2(O)[C@@]3(C)C[C@]4(O)O[C@@]5([C@H](O)[C@@H](C)CC[C@]35O)[C@@]2(O)[C@@]14C [RYANODINE]	–	–	–	3.3	0.49	–	–
CCCSC[C@H]1CC[C@]2(O)[C@]3(C)C[C@]4(O)O[C@@]2([C@@H]1O)[C@]1(O)[C@@]3(O)[C@H](OC(=O)c2ccc[nH]2)[C@](O)(C(C)C)[C@@]14C	–	0.88	–	–	–	4	6
CC(C)[C@@]1(O)[C@@H](OC(=O)c2ccc[nH]2)[C@]2(O)O[C@@]3(NO)[C@]45O[C@@](O)(C[C@@]2(C)[C@@]4(O)CC[C@H](C)[C@H]5O)[C@]31C	9	11	11	–	–	20	12
CC(C)[C@@]1(O)[C@@H](OC(=O)c2ccc[nH]2)[C@]2(NOCc3ccccc3)O[C@@]3(O)[C@]45O[C@@](O)(C[C@@]2(C)[C@@]4(O)CC[C@H](C)[C@H]5O)[C@]31C	13	8.3	21	–	–	2	–
CC(C)[C@@]1(O)[C@@H](OC(=O)c2ccc[nH]2)[C@@]2(O)[C@@]3(C)C[C@]4(O)O[C@@]5([C@H](O)[C@@H](CSC(C)(C)C)CC[C@]35O)[C@@]2(O)[C@]14C	–	0.41	–	–	–	2	–
CC(C)[C@@]1(O)[C@@H](OC(=O)c2ccc[nH]2)[C@]2(NO)O[C@@]3(O)[C@]45O[C@@](O)(C[C@@]2(C)[C@@]4(O)CC[C@H](C)[C@H]5O)[C@]31C	14	21	29	–	–	270	200
C=C1CC[C@]2(O)[C@]3(C)C[C@]4(O)O[C@@]2([C@@H]1O)[C@]1(O)O[C@@]3(NNc2ccccc2)[C@H](OC(=O)c2ccc[nH]2)[C@](O)(C(C)C)[C@@]14C	5.4	2.5	6.1	–	–	<2	–
C=C1CC[C@]2(O)[C@]3(C)C[C@]4(O)O[C@@]2([C@@H]1O)[C@]1(O)O[C@@]3(NNC(=O)c2ccccc2)[C@H](OC(=O)c2ccc[nH]2)[C@](O)(C(C)C)[C@@]14C	–	–	6.5	–	–	13	40
CC(C)[C@@]1(O)[C@@H](OC(=O)c2ccc[nH]2)[C@@H]2O[C@@]3(O)[C@]45O[C@@](O)(C[C@@]2(C)[C@@]4(O)CC[C@H](C)[C@H]5O)[C@]31C	28	21	19	–	–	27	40
C=C1CC[C@]2(O)[C@]3(C)C[C@]4(O)O[C@@]2([C@@H]1O)[C@]1(NNC(N)=O)O[C@@]3(O)[C@H](OC(=O)c2ccc[nH]2)[C@](O)(C(C)C)[C@@]14C	6.1	–	4.4	–	–	<4	–
CC(C)[C@@]1(O)[C@@H](OC(=O)c2ccc[nH]2)[C@]2(NO)O[C@H]3[C@]45O[C@@](O)(C[C@@]2(C)[C@@]4(O)CC[C@H](C)[C@H]5O)[C@]31C	50	43	67	–	–	200	100
C=C1CC[C@]2(O)[C@]3(C)C[C@]4(O)O[C@@]2([C@@H]1O)[C@]1(O)O[C@@]3(NNC(N)=O)[C@H](OC(=O)c2ccc[nH]2)[C@](O)(C(C)C)[C@@]14C	10	–	6.6	–	–	10	6
C=C1CC[C@]2(O)[C@]3(C)C[C@]4(O)O[C@@]2([C@@H]1O)[C@]1(NNc2ccccc2)O[C@@]3(O)[C@H](OC(=O)c2ccc[nH]2)[C@](O)(C(C)C)[C@@]14C	2.6	3.3	3	–	–	<1.3	<3
C=C1CC[C@@]2(O)[C@]3(O[C@@]4(O)C[C@]2(C)C(=O)[C@H](OC(=O)c2ccc[nH]2)[C@](O)(C(C)C)[C@@]4(C)C3=O)[C@@H]1O [4,12-SECO-4,12-DIOXODEHYDRORYANODIN]	0.79	1.1	0.97	–	–	4	4
CO/N=C1/[C@H](OC(=O)c2ccc[nH]2)[C@](O)(C(C)C)[C@@]2(C)C(=O)[C@]34O[C@@]2(O)C[C@@]1(C)[C@@]3(O)CC[C@H](C)[C@H]4O	0.75	0.7	0.86	–	–	10	12
CC(C)[C@@]1(O)[C@@H](OC(=O)c2ccc[nH]2)C(=O)[C@@]2(C)C[C@]3(O)O[C@]4(/C(=N\O)[C@]13C)[C@H](O)[C@@H](C)CC[C@@]42O	1.7	1.9	3.1	–	–	8	30
C=C1CC[C@]2(O)[C@]3(C)C[C@]4(O)O[C@@]2([C@@H]1O)[C@]1(/N=N/c2ccccc2)O[C@@]3(O)[C@H](OC(=O)c2ccc[nH]2)[C@](O)(C(C)C)[C@@]14C	4.7	3.6	6.3	–	–	6	–
C=C1CC[C@]2(O)[C@]3(C)C[C@]4(O)O[C@@]2([C@@H]1O)[C@]1(O)O[C@@]3(NN)[C@H](OC(=O)c2ccc[nH]2)[C@](O)(C(C)C)[C@@]14C	11	14	14	–	–	50	60
CON[C@@]12O[C@@]3(O)[C@]45O[C@@](O)(C[C@@]1(C)[C@@]4(O)CC[C@H](C)[C@H]5O)[C@@]3(C)[C@@](O)(C(C)C)[C@H]2OC(=O)c1ccc[nH]1	23	27	23	–	–	13	8
CC(C)[C@@]1(O)[C@@H](OC(=O)c2ccc[nH]2)C(=O)[C@@]2(C)C[C@]3(O)O[C@]4(C(=O)[C@]13C)[C@H](O)[C@@H](C)CC[C@@]42O [4,12-SECO-4,12-DIOXORYANODIN]	1.6	–	1.8	–	–	0.85	2
C=C1CC[C@]2(O)[C@]3(C)C[C@]4(O)O[C@@]2([C@@H]1O)[C@]1(O)[C@@]3(O)[C@H](OC(=O)c2ccc[nH]2)[C@](O)(C(C)C)[C@@]14C [DEHYDRORYANODINE]	91	77	112	–	–	90	136
CON[C@@]12O[C@H]3[C@]45O[C@@](O)(C[C@@]1(C)[C@@]4(O)CC[C@H](C)[C@H]5O)[C@@]3(C)[C@@](O)(C(C)C)[C@H]2OC(=O)c1ccc[nH]1	20	28	34	–	–	7	20
CC(C)[C@@]1(O)[C@@H](OC(=O)c2ccc[nH]2)[C@]2(O)O[C@H]3[C@]45O[C@@](O)(C[C@@]2(C)[C@@]4(O)CC[C@H](C)[C@H]5O)[C@]31C	62	54	64	–	0.15	270	120
CC(C)[C@@]1(O)[C@@H](OC(=O)c2ccc[nH]2)[C@@]2(O)[C@@]3(C)C[C@]4(O)O[C@@]5([C@H](O)[C@@H](CSCCO)CC[C@]35O)[C@@]2(O)[C@]14C	–	0.86	–	–	–	5	6
CC(C)[C@@]1(O)[C@@H](OC(=O)c2ccc[nH]2)/C(=N/OCc2ccccc2)[C@@]2(C)C[C@]3(O)O[C@]4(C(=O)[C@]13C)[C@H](O)[C@@H](C)CC[C@@]42O	1.3	0.94	2.1	–	–	0.8	1
CC(C)[C@@]1(O)[C@@H](OC(=O)c2ccc[nH]2)/C(=N/O)[C@@]2(C)C[C@]3(O)O[C@]4(C(=O)[C@]13C)[C@H](O)[C@@H](C)CC[C@@]42O	0.76	0.78	0.88	–	–	2.7	6
CON[C@@]12O[C@@]3(O)[C@H](OC(=O)c4ccc[nH]4)[C@](O)(C(C)C)[C@]1(C)[C@]1(O)C[C@@]3(C)[C@@]3(O)CC[C@H](C)[C@@H](O)[C@@]32O1	–	–	–	–	–	1.3	2
